According to ChEMBL document CHEMBL1137010, “Improved peptide prodrugs of 5-ALA for PDT: rationalization of cellular accumulation and protoporphyrin IX production by direct determination of cellular prodrug uptake and prodrug metabolization” (J Med Chem, 2009):

Test system: PAM212
Assay: Drug uptake in mouse PAM212 cells assessed as enhanced PpIX fluorescence at 0.1 mM after 4 hrs
Assay type: ADME, cell-based
Conditions: pam212, 4 h, 100 µM; call rule not given here
Summary of the method: (§1)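 PAM212 cells were seeded 5 × 10^4/well, grown 48 h, PBS-washed and incubated with drug at 0.01 or 0.1 mM in serum-free medium for 4 or 6 h. Untreated wells gave background and ALA wells served as reference. Well fluorescence: excitation 410 nm, emission 635 nm, scans 600–750 nm. Mean intensity (arbitrary units) after control subtraction, calibrated against rhodamine B.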

SMILES | Drug uptake
CCOC(=O)CCC(=O)CNC(=O)[C@H](Cc1ccccc1)NC(C)=O | Active
COC(=O)CCC(=O)CNC(=O)[C@@H](NC(C)=O)C(C)C | Active
COCCOCCOC(=O)CCC(=O)CNC(=O)[C@H](Cc1ccccc1)NC(C)=O | Active
COCCOC(=O)CCC(=O)CNC(=O)[C@H](Cc1ccccc1)NC(C)=O | Active
CC(=O)N[C@@H](Cc1ccccc1)C(=O)NCC(=O)CCC(=O)O[C@@H]1C[C@H](C)CCC1C(C)C (some centres not stated) | Active

Test system: PAM212
Assay: Drug uptake in mouse PAM212 cells assessed as enhanced PpIX fluorescence at 0.01 mM after 4 hrs
Assay type: ADME, cell-based
Conditions: pam212, 4 h, 10 µM
Summary of the method: as §1

SMILES | Drug uptake
CCOC(=O)CCC(=O)CNC(=O)[C@H](Cc1ccccc1)NC(C)=O | Active
COCCOCCOC(=O)CCC(=O)CNC(=O)[C@H](Cc1ccccc1)NC(C)=O | Active
COCCOC(=O)CCC(=O)CNC(=O)[C@H](Cc1ccccc1)NC(C)=O | Active
CC(=O)N[C@@H](Cc1ccccc1)C(=O)NCC(=O)CCC(=O)O[C@@H]1C[C@H](C)CCC1C(C)C (some centres not stated) | Active

Test system: not listed separately
Assay: Chromatographic hydrophobicity index in methanol solution under isocratic conditions at pH 6.8
Assay type: physicochemical
Conditions: not given
Summary of the method: (§2)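 RP-HPLC on a C18 column at 35 °C, 0.7 mL/min. Mobile phase was CH3CN or CH3OH with 50 mM aq ammonium formate (pH 6.8). […], with t0 from uracil and tR measured in duplicate. Six isocratic compositions were chosen so that −1.5 < log k < 0.6, and the index was derived from the linear log k versus organic-fraction relation.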

SMILES | CHI
COC(=O)CCC(=O)CNC(=O)[C@H]1CCCN1C(C)=O | 27.34
CCOC(=O)CCC(=O)CNC(=O)[C@H](Cc1ccccc1)NC(C)=O | 57.58
COC(=O)CCC(=O)CNC(=O)[C@@H](C)NC(C)=O | 17.3
COC(=O)CCC(=O)CNC(=O)[C@@H](NC(C)=O)C(C)C | 41.6
COC(=O)CCC(=O)CNC(=O)[C@@H]1CCCN1C(C)=O | 27.47
COC(=O)CCC(=O)CNC(=O)[C@@H](Cc1c[nH]c2ccccc12)NC(C)=O | 22.08
COC(=O)CCC(=O)CNC(=O)[C@H](NC(C)=O)C(C)C | 40.76
COC(=O)CCC(=O)CNC(=O)[C@H](Cc1cnc[nH]1)NC(C)=O | 28.89
COCCOCCOC(=O)CCC(=O)CNC(=O)[C@H](Cc1ccccc1)NC(C)=O | 58.35
COC(=O)CCC(=O)CNC(=O)CNC(C)=O | 18.77
COC(=O)CCC(=O)CNC(=O)[C@H](Cc1ccc(O)cc1)NC(C)=O | 40.73
COCCOC(=O)CCC(=O)CNC(=O)[C@H](Cc1ccccc1)NC(C)=O | 79.03
CC(=O)N[C@@H](Cc1ccccc1)C(=O)NCC(=O)CCC(=O)O[C@@H]1C[C@H](C)CCC1C(C)C (some centres not stated) | 110.53
COC(=O)CCC(=O)CNC(=O)[C@@H](CC(C)C)NC(C)=O | 50.76

Test system: not listed separately
Assay: Chromatographic hydrophobicity index in acetonitrile solution under isocratic conditions at pH 6.8
Assay type: physicochemical
Conditions: not given
Summary of the method: as §2

SMILES | CHI
COC(=O)CCC(=O)CNC(=O)[C@H]1CCCN1C(C)=O | 18.7
CCOC(=O)CCC(=O)CNC(=O)[C@H](Cc1ccccc1)NC(C)=O | 44.01
COC(=O)CCC(=O)CNC(=O)[C@@H](C)NC(C)=O | 17.3
COC(=O)CCC(=O)CNC(=O)[C@@H](NC(C)=O)C(C)C | 25.64
COC(=O)CCC(=O)CNC(=O)[C@@H]1CCCN1C(C)=O | 18.69
COC(=O)CCC(=O)CNC(=O)[C@@H](Cc1c[nH]c2ccccc12)NC(C)=O | 37.32
COC(=O)CCC(=O)CNC(=O)[C@H](NC(C)=O)C(C)C | 24.74
COC(=O)CCC(=O)CNC(=O)[C@H](Cc1cnc[nH]1)NC(C)=O | 15.59
COCCOCCOC(=O)CCC(=O)CNC(=O)[C@H](Cc1ccccc1)NC(C)=O | 38.88
COC(=O)CCC(=O)CNC(=O)CNC(C)=O | 10.31
COC(=O)CCC(=O)CNC(=O)[C@H](Cc1ccc(O)cc1)NC(C)=O | 34.14
COCCOC(=O)CCC(=O)CNC(=O)[C@H](Cc1ccccc1)NC(C)=O | 38.26
CC(=O)N[C@@H](Cc1ccccc1)C(=O)NCC(=O)CCC(=O)O[C@@H]1C[C@H](C)CCC1C(C)C (some centres not stated) | 53.22
COC(=O)CCC(=O)CNC(=O)[C@@H](CC(C)C)NC(C)=O | 33.89
